Data from ChEMBL document CHEMBL4196163, “In Silico Identification of Piperidinyl-amine Derivatives as Novel Dual Binders of Oncogene c-myc/c-Kit G-quadruplexes” (ACS Med Chem Lett, 2018).
The source made the active and inactive calls. No cut-off for these calls is given here.

Columns and labels:
dsDNA = assay: Binding affinity to double stranded DNA (unknown origin) assessed as change in melting temperature at 20 uM by fluorescence assay; type: nucleic-acid assay
Quadruplex DNA [1] = assay: Binding affinity to 5'-Dabcyl/3'-FM labeled c-Kit G-quadruplex DNA (unknown origin) assessed as change in melting temperature at 20 uM by fluorescence assay; type: nucleic-acid assay
In short: (§1)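 Fluorescence melting of end-labelled oligonucleotides matching the c-myc and c-Kit G4 sequences used in the virtual screen. Melting profiles were recorded with and without increasing ligand concentrations.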

Quadruplex DNA [2] = assay: Binding affinity to 5'-Dabcyl/3'-FM labeled c-myc G-quadruplex DNA (unknown origin) assessed as change in melting temperature at 20 uM by fluorescence assay; type: nucleic-acid assay; in short: as §1
Quadruplex DNA [3] = assay: Stabilization of c-Kit G-quadruplex DNA (unknown origin) by circular dichroism method; type: nucleic-acid assay
Quadruplex DNA [4] = assay: Stabilization of c-myc G-quadruplex DNA (unknown origin) by circular dichroism method; type: nucleic-acid assay
Quadruplex DNA [5] = assay: Stabilization of 5'-biotinylated c-Kit G-quadruplex DNA (unknown origin) by surface plasmon resonance assay; type: nucleic-acid assay
HGC-27 = assay: Cytotoxicity against human HGC27 cells assessed as reduction in cell viability after 72 hrs by Alamar blue assay; type: functional, cell-based; conditions: for IC50: HGC-27, 72 h
In short: (§2)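 Cells were exposed to the compound for 72 h, and viability was read by Alamar Blue. IC50 values were taken from dose-response curves, with linear regression coefficients (R2) reported.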

[6] = (§3) Cytotoxicity against human HMC-1.2 cells assessed as reduction in cell viability after 72 hrs by Alamar blue assay; type: functional, cell-based; in short: as §2
Homo sapiens = species: Homo sapiens; assay: as §3; type: functional, cell-based; in short: as §2

Row | SMILES | Activity (dsDNA) | ΔTm (Quadruplex DNA [1]) [°C] | ΔTm (Quadruplex DNA [2]) [°C] | Kd (Quadruplex DNA [3]) [nM] | Activity (Quadruplex DNA [4]) | Activity (Quadruplex DNA [5]) | ΔTm (dsDNA) [°C] | Activity (Quadruplex DNA [3]) | Activity (HGC-27) | IC50 (HGC-27) [nM] | IC50 [6] [nM] | Activity (Homo sapiens)
1 | CC(C)CC(N)C(=O)NC1CCN(C(=O)Cn2ccc3ccncc32)CC1 (stereo not drawn) | inactive | 0.3 | 0.1 | – | – | – | – | – | – | – | – | –
2 | CC(C)(N)C(=O)NC1CCN(C(=O)Cn2ccc3ccncc32)CC1 | inactive | 0.1 | 0.6 | – | – | – | – | – | – | – | – | –
3 | CCn1cc(C(NC(=O)CCCN)c2ccc(F)cc2)c2ccncc21 (stereo not drawn) | inactive | 1.1 | 0.4 | – | – | – | – | – | – | – | – | –

Second part, led by results:

Row | Activity (dsDNA) | ΔTm (Quadruplex DNA [1]) [°C] | ΔTm (Quadruplex DNA [2]) [°C] | Kd (Quadruplex DNA [3]) [nM] | Activity (Quadruplex DNA [4]) | Activity (Quadruplex DNA [5]) | ΔTm (dsDNA) [°C] | Activity (Quadruplex DNA [3]) | SMILES | Activity (HGC-27) | IC50 (HGC-27) [nM] | IC50 [6] [nM] | Activity (Homo sapiens)
4 | inactive | 3.2 | 5.4 | 18000 | Active | Dose-dependent effect | – | – | CCOc1cc(CNCC2CCNCC2)ccc1OCc1ccc(Cl)cc1 | Dose-dependent effect | 2370 | 2560 | Dose-dependent effect
5 | – | 3 | 2 | – | Active | – | 1.5 | Active | Cc1cc(-c2ccc(CNCC3CCNCC3)o2)ccc1Br | Dose-dependent effect | 2550 | 2560 | Dose-dependent effect
6 | inactive | 2.3 | 1.3 | – | Active | Dose-dependent effect | – | Active | Cc1ccc(COc2ccc(CNCC3CCNCC3)cc2)cc1 | Dose-dependent effect | 4220 | 4000 | Dose-dependent effect
